Among the data in ChEMBL document CHEMBL1143049, “Preparation, biological activity and endogenous occurrence of N6-benzyladenosines” (Bioorg Med Chem, 2007) are Activity and IC50 values, retold here.

Experiment [1] deals with Amaranthus. Briefly: Cytokinin activity in Amaranthus cotyledons assessed as dark induction of betacyanin synthesis at 0.1 mmol/L relative to 6-Benzylaminopurine. In kind it is functional. An outline of the steps:
(§1)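 Dark induction of betacyanin in excised Amaranthus cotyledons. DMSO stock brought to 10^-3 M in water, diluted into assay medium (DMSO ≤0.2%). Tested over 10^-4 to 10^-8 M, five replicates per concentration, assay repeated at least three times. Response at the optimal concentration expressed relative to BAP at its optimum (set to 100).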

Experiment [2] is described as follows: Antitumor activity against human MCF cells after 72 hrs by Calcein AM assay. In kind it is functional, cell-based. Summed up:
(§2)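 Cells grown in DMEM at 37 °C under 5% CO2. Compounds added after 12 h preincubation in 96-well plates, final 0.5-170 μM, with 0.6% final DMSO, then 72 h exposure. Viable cells stained with Calcein AM for 1 h and read at 485/538 nm. IC50 (concentration lethal to 50% of cells) taken from dose-response curves. Run in quadruplicate.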

For experiment [3], the system named is CCRF-CEM. Nature of the experiment: Antitumor activity against human CEM cells after 72 hrs by Calcein AM assay. In kind it is functional, cell-based. Summed up:
as §2

Experiment [4] in a line: Cytotoxicity against mouse NIH 3T3 cells after 72 hrs by Calcein AM assay. In kind it is cell-based. To be noted: NIH3T3, 72 h. An outline of the steps: as §2
In experiment [5] the test system is Triticum aestivum. Briefly: Cytokinin activity in wheat assessed as retention of chlorophyll in excised wheat leaves at 0.1 mmol/L relative to 6-Benzylaminopurine by senescence assay. The class given is functional. An outline of the steps:
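Senescence assay measuring chlorophyll retention in excised wheat leaves. DMSO stocks brought to 10^-3 M with water, then diluted in assay medium to a final DMSO of at most 0.2%. Concentrations 10^-4 to 10^-8 M, quintuplicate, repeated at least three times. Response at the optimal concentration normalised to BAP optimum = 100.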

For experiment [6], the system named is B16. Nature of the experiment: Antitumor activity against mouse B16 cells after 72 hrs by Calcein AM assay. The class given is functional, cell-based. To be noted: B16, 72 h. An outline of the steps: as §2
Experiment [7] concerns Nicotiana tabacum. Briefly: Cytokinin activity in tobacco assessed as stimulation of callus growth at 0.01 mmol/L relative to 6-Benzylaminopurine. In kind it is functional. Summed up: (§3)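 Stimulation of tobacco callus growth. Compounds dissolved in DMSO, brought to 10^-3 M in water and diluted into medium (DMSO ≤0.2%). Range 10^-4 to 10^-8 M, five replicates per concentration, at least three independent repeats. Activity at the optimal concentration given relative to BAP's optimal response, taken as 100.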

Experiment [8] has as its system G-361. Briefly: Antitumor activity against human G361 cells after 72 hrs by Calcein AM assay. In kind it is functional, cell-based. To be noted: G-361, 72 h. Summed up: as §2
Experiment [9] concerns K562. Briefly: Antitumor activity against human K562 cells after 72 hrs by Calcein AM assay. The class given is functional, cell-based. The settings on record: K562, 72 h. An outline of the steps: as §2
The test system of experiment [10] is HL-60. Nature of the experiment: Antitumor activity against human HL60 cells after 72 hrs by Calcein AM assay. The settings on record: HL-60, 72 h. In kind it is functional, cell-based. An outline of the steps: as §2
Experiment [11] deals with HOS. Briefly: Antitumor activity against human HOS cells after 72 hrs by Calcein AM assay. In kind it is functional, cell-based. Summed up: as §2
Experiment [12] concerns Nicotiana tabacum. Nature of the experiment: Cytokinin activity in tobacco assessed as stimulation of callus growth at 1 umol/L relative to 6-Benzylaminopurine. The class given is functional. An outline of the steps:
as §3

In experiment [13] the test system is Amaranthus. Nature of the experiment: Cytokinin activity in Amaranthus cotyledons assessed as dark induction of betacyanin synthesis at 0.01 mmol/L relative to 6-Benzylaminopurine. The class given is functional. Summed up:
as §1

The target in experiment [14] is Histidine kinase 4 (Arabidopsis thaliana) (UniProt Q9C5U0). Nature of the experiment: Activation of Arabidopsis thaliana CRE1/AHK4 cytokinin receptor relative to trans-zeatin. Set-up: concentration or dose not given beside the values. Summed up:
(§4)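 E. coli KMI001 carrying pSTV28-AHK3 or pIN-III-AHK4, precultured overnight at 25 °C in M9 + 0.1% casamino acids to OD600 ~1. Diluted 1:600, compound or solvent added, then incubated at 25 °C for 28 h (AHK3) or 17 h (CRE1/AHK4). Supernatant incubated with 4-methylumbelliferyl β-D-galactoside for 1 h at 37 °C and stopped with Na2CO3. Fluorescence read at 365/460 nm. β-galactosidase expressed as nmol 4-MU × OD600⁻¹ × h⁻¹.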

Experiment [15] addresses T1, Histidine kinase 3 (Arabidopsis thaliana) (UniProt Q9C5U1).
T1 sequence (whole entry): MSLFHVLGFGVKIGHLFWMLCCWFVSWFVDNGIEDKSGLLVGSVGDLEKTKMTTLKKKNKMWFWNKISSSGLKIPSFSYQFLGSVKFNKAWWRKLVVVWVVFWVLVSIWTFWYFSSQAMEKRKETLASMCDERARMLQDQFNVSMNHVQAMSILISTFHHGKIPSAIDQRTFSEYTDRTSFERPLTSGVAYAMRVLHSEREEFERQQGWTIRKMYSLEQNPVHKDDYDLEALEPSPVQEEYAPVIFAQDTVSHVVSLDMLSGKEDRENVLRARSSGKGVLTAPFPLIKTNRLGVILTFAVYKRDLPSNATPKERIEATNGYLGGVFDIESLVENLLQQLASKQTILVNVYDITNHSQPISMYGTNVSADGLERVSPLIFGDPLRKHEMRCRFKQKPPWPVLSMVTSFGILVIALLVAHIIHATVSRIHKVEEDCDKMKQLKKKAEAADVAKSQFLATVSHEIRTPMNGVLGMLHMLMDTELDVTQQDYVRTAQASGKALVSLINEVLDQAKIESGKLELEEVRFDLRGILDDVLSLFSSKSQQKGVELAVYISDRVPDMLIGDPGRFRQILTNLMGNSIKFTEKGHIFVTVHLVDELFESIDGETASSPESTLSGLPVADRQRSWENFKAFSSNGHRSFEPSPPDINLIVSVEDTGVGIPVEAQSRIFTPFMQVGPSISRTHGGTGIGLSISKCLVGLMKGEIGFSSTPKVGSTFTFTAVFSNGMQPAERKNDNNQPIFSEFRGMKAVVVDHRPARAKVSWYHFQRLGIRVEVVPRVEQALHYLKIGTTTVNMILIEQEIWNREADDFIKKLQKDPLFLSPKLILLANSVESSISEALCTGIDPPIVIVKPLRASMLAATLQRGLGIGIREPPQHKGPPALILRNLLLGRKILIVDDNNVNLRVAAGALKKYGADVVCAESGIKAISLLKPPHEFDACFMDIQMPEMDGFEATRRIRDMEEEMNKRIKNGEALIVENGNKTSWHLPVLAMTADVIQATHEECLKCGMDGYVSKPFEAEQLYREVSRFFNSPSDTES
Nature of the experiment: Activation of Arabidopsis thaliana AHK3 cytokinin receptor relative to trans-zeatin. Also on record: concentration or dose not given beside the values. Summed up:
as §4

Sequence of Histidine kinase 4 (Arabidopsis thaliana) (Q9C5U0 whole entry): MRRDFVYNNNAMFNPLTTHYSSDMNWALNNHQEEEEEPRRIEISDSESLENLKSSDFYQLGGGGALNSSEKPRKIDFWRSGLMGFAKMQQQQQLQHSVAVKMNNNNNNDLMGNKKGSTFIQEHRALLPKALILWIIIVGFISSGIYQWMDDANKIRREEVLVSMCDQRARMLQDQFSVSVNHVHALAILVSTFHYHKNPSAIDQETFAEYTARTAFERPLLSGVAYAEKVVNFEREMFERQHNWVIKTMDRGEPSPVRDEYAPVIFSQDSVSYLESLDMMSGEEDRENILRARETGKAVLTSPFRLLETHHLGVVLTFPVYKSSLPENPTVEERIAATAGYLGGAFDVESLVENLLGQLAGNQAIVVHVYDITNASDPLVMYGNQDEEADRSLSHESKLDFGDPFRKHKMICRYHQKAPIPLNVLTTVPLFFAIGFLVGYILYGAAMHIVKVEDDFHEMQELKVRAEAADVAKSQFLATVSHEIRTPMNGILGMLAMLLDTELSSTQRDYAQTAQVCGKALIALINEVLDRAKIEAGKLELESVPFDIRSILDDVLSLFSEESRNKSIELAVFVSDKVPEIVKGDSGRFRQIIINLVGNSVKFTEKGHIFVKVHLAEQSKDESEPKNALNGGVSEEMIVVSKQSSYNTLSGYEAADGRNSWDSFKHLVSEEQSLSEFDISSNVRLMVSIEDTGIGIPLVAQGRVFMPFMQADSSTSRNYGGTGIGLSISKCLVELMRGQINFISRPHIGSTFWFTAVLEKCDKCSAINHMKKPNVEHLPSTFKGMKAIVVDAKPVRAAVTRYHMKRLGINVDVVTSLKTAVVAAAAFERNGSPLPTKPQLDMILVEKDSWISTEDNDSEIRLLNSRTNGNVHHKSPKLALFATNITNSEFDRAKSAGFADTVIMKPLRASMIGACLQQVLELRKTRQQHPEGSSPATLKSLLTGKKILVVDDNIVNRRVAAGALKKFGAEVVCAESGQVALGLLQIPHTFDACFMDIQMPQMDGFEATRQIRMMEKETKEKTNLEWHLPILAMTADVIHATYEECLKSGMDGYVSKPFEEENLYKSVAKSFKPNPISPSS

By IC50 is commonly meant the concentration at which inhibition is half-maximal. In the case of `OC[C@H]1O[C@@H](n2cnc3c(NCc4cccc(Br)c4)ncnc32)[C@H](O)[C@@H]1O`, the figures for the Activity in experiment [1], in [5] and in [7] were 151%, 89% and 82%, respectively. Moreover, the IC50 is above 167 µM in [2]; 5 µM in [3]; above 167 µM in experiment [4]; above 167 µM in experiment [6]; above 167 µM in experiment [8]; 19.7 µM in experiment [9]. Further, the IC50 was 8 µM in [10] and above 167 µM in experiment [11].
As to `OC[C@H]1O[C@@H](n2cnc3c(NCc4ccc(F)cc4Cl)ncnc32)[C@H](O)[C@@H]1O`, the Activity worked out at 115% in [1], 165% in experiment [5] and 98% in experiment [7]. Further, the IC50 in [2] was above 167 µM; in experiment [3], 20.9 µM; in experiment [4], above 167 µM; in [6], above 167 µM; in experiment [8], above 167 µM; in experiment [9] it was 15.6 µM. In addition, the values for the IC50 in experiment [10] and in experiment [11] were 9 µM and above 167 µM, respectively.
Regarding `OC[C@H]1O[C@@H](n2cnc3c(NCc4ccc(F)c(F)c4F)ncnc32)[C@H](O)[C@@H]1O`, the values for the Activity in experiment [1], in [5] and in experiment [7] were 95%, 144% and 94%, respectively. In addition, the IC50 in experiment [2] is above 167 µM; in experiment [3], 58.2 µM; in [6], above 167 µM; in [8], above 167 µM; in experiment [9], above 167 µM; in experiment [10], 13 µM. Further, the IC50 in experiment [11] is above 167 µM.
Take `OC[C@H]1O[C@@H](n2cnc3c(NCc4ccccc4OC(F)F)ncnc32)[C@H](O)[C@@H]1O`: the Activity is reported as 81% in [1], 180% in [5] and 89% in [7]. Moreover, the IC50 in experiment [2], in [8], in [9] and in experiment [11] was above 167 µM in each case.
Take `Cc1cccc(CNc2ncnc3c2ncn3[C@@H]2O[C@H](CO)[C@@H](O)[C@H]2O)c1`: the IC50 in experiment [2] was above 167 µM; in experiment [3] it was 19.1 µM; in experiment [4] it was above 167 µM; in [6], above 167 µM; in [8], above 167 µM; in experiment [9], above 167 µM. Besides, the IC50 in experiment [10] is 6.4 µM; in [11] it was above 167 µM. Moreover, the figures for the Activity in [12], in experiment [5] and in [13] were 90%, 143% and 96%, respectively.
Turning to `COc1ccc(CNc2ncnc3c2ncn3[C@@H]2O[C@H](CO)[C@@H](O)[C@H]2O)c(OC)c1`, the results for the Activity in [1], in experiment [5] and in [7] were 3%, 30% and 5%, respectively. Moreover, the IC50 in experiment [2] was above 167 µM; in experiment [3] it was above 167 µM; in experiment [9], above 167 µM; in experiment [10] it was 39 µM; in experiment [11], above 167 µM.
As for `OC[C@H]1O[C@@H](n2cnc3c(NCc4ccc(F)c(Cl)c4)ncnc32)[C@H](O)[C@@H]1O`, the Activity in experiment [1] is reported as 82%; in experiment [12], 87%; in experiment [5], 156%. The IC50 in experiment [2] is above 167 µM; in experiment [3], 3.4 µM; in [4], above 167 µM; in [6] it was 167 µM; in [8], above 167 µM; in experiment [9] it was 5.5 µM. For the same compound, the IC50 in experiment [10] is 3.5 µM; in experiment [11], above 167 µM.
For `Cc1cccc(CNc2ncnc3c2ncn3[C@@H]2O[C@H](CO)[C@@H](O)[C@H]2O)c1O`, the Activity in experiment [1] is reported as 55%; in experiment [7] it was 5%. In addition, the IC50 in [2] was 6.9 µM; in experiment [3], 0.9 µM; in experiment [6] it was above 167 µM; in [8], above 167 µM; in [9], 18 µM; in [10], 15 µM. In experiment [11], the IC50 is above 167 µM.
Turning to `OC[C@H]1O[C@@H](n2cnc3c(NCc4ccc(Br)cc4)ncnc32)[C@H](O)[C@@H]1O`, the figures for the Activity in experiment [1], in experiment [12] and in experiment [5] were 30%, 16% and 76%, respectively. In addition, the 50% inhibitory concentration (IC50) is above 167 µM in [2]; 20.6 µM in experiment [3]; above 167 µM in experiment [4]; above 167 µM in [6]; above 167 µM in experiment [8]; 68.2 µM in experiment [9]. Besides, the IC50 is 47.4 µM in [10] and above 167 µM in experiment [11].
Consider `COc1ccc(CNc2ncnc3c2ncn3[C@@H]2O[C@H](CO)[C@@H](O)[C@H]2O)cc1`, for which the Activity in experiment [1] was 17%; in experiment [12], 2%; in experiment [5], 65.5%; in experiment [14], 0.22%; in experiment [15], 2.45%. The IC50 is above 167 µM in experiment [2]; above 167 µM in experiment [3]; 19.5 µM in [6]; 115 µM in experiment [8]; 156 µM in experiment [9]; above 167 µM in experiment [10]. Also, in experiment [11], the IC50 is above 167 µM.
`OC[C@H]1O[C@@H](n2cnc3c(NCc4ccccc4)ncnc32)[C@H](O)[C@@H]1O` [N6-BENZYLADENOSINE]: the IC50 in experiment [2] is 5.4 µM; in experiment [3] it was 1.4 µM; in [4], 39 µM; in experiment [6] it was above 167 µM; in experiment [8] it was above 167 µM; in [9], 5.5 µM. The concentration for half-maximal inhibition (IC50) in experiment [10] was 0.94 µM; in experiment [11] it was above 167 µM. Further, the Activity worked out at 0.35% in [14] and 2.53% in experiment [15].
As to `COc1cccc(CNc2ncnc3c2ncn3[C@@H]2O[C@H](CO)[C@@H](O)[C@H]2O)c1`, the Activity in experiment [1] turned out to be 98%; in experiment [12] it was 92%; in [5] it was 209%; in experiment [14] it was 0.14%; in experiment [15] it was 1.12%. The IC50 is above 167 µM in experiment [2]; 7.6 µM in [3]; above 167 µM in experiment [4]; above 167 µM in experiment [6]; above 167 µM in experiment [9]; 4.9 µM in experiment [10]. Moreover, the half-inhibitory concentration (IC50) in experiment [11] was above 167 µM.
For `OC[C@H]1O[C@@H](n2cnc3c(NCc4cc(F)c(F)cc4F)ncnc32)[C@H](O)[C@@H]1O`, the Activity is reported as 120% in [1], 99% in experiment [5] and 95% in experiment [7].
